RBBP9 inhibitor: blocks human serine hydrolase RBBP9 | O75884 | inhibition, % at 7.94 µM | 220,000 tested, 0.2% active | recombinant RBBP9, FP-Rh probe fluorescence polarization;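 active = inhibition above the campaign mean of all tested compounds plus 3 SD, cut at about 14% in these data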
Target sequence (O75884 whole entry, looked up): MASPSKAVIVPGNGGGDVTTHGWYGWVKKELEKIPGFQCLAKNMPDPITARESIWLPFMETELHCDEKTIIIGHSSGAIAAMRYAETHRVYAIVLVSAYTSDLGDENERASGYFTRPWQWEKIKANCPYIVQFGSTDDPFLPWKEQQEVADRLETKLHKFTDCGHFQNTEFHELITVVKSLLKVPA
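Test system: recombinant human RBBP9; Timing: 30 min then 45 min, 25 °C; Detection: fluorescence polarization; Control set: RBBP9 with DMSO as uninhibited control, no-protein wells as full inhibition; Compound dosing: one concentration, 7.94 µM nominal, 0.794% DMSO; Probe or stimulus: FP-Rh activity-based probe, 375 nM before mixing.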
LYPLA2 counter: counter-screen for PME1 inhibitors: inhibitors of human LYPLA2. O95372. inhibition, % at 5.9 µM. 320,000 tested, 0.38% active. recombinant LYPLA2, FP-Rh probe fluorescence polarization;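 active = inhibition above the screen-wide mean plus 3 SD, limit set per campaign, cut at about 26% in these data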
Target sequence (O95372 whole entry, looked up): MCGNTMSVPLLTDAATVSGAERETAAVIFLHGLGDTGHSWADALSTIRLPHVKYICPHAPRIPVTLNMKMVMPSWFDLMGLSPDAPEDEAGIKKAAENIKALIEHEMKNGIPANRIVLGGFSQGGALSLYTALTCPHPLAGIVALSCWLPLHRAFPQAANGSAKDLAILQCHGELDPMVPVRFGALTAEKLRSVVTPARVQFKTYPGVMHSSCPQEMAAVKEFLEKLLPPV
Fam108B inh: Fam108B inhibition, counter-screen for RBBP9 inhibitors. inhibition, % at 9.51 µM. 300,000 tested, 0.33% active. recombinant Fam108B, FP-Rh probe fluorescence polarization;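 active = inhibition above the screen mean inhibition plus 3 SD, computed separately per campaign, cut at about 18% in these data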;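 note: inhibitors lower polarization as less probe binds the enzyme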
PME-1 primary: PME-1 (human) inhibition. AID 2130. Q9Y570. 320,000 tested, 0.53% active. recombinant PME-1, FP-Rh probe fluorescence polarization. inhibition, % at 5.9 µM;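 active = inhibition above the campaign mean of all compounds plus 3 SD, cut at about 26% in these data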;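 note: competitive labeling of PME-1 active site by serine hydrolase directed probe; inhibitors block probe labeling so polarization falls and inhibition rises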
LYPLA1 counter: blocks human lysophospholipase 1, a PME1 counter-screen; O75608; recombinant LYPLA1, FP-Rh probe fluorescence polarization; inhibition, % at 5.9 µM; 320,000 tested, 0.16% active; AID 2174;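 active = inhibition above the mean of all tested compounds plus 3 SD, set per campaign, cut at about 14% in these data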;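 note: inhibitors block serine hydrolase probe labeling of LYPLA1 so polarization falls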
Fam108b inh conf: Fam108b (mouse) hydrolase inhibition, confirmation assay. shares compounds with Fam108B inh. recombinant Fam108b, FP-Rh probe fluorescence polarization. inhibition, % at 9.51 µM. 930 tested, 44% active;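 active = inhibition above a limit from the primary screen, the mean over all compounds plus 3 SD, cut at about 19% in these data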;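 note: inhibitors free the probe so polarization falls as inhibition rises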
Fam108b inh: inhibits mouse Fam108b in gel-based ABPP; shares compounds with Fam108B inh; recombinant Fam108b, fluorophosphonate probe; inhibition, % at 20 µM; 260 tested, 44% active; AID 588649; in the data active = inhibition above about 40%
LYPLA1 confirm: counter-screen for PME1 inhibitors: confirmation of human LYPLA1 inhibitors; shares compounds with LYPLA1 counter; recombinant LYPLA1, FP-Rh probe fluorescence polarization; inhibition, % at 5.9 µM; 480 tested, 69% active;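 active = mean inhibition across replicates above the hit cutoff set in the primary screen, cut at about 15% in these data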;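 note: loss of FP-Rh probe labeling of LYPLA1 seen as lower polarization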
LYPLA2 confirm: LYPLA2 (human) inhibition, confirmation counter-screen. shares compounds with LYPLA2 counter. recombinant LYPLA2, FP-Rh probe fluorescence polarization. inhibition, % at 5.9 µM. 1,100 tested, 72% active. AID 2232;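 active = mean inhibition across replicates above the hit cutoff set in the primary screen, cut at about 26% in these data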;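 note: blocked labeling of the enzyme by serine hydrolase FP-Rh probe lowers polarization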
Of the large screens only hits and unclear results are named; the others gave an inactive call (follow-up assays come after a bar, where shown). An excerpt weighted towards active compounds, which were near 0.99% of everything screened.

COc1cc(Br)cc2cc(C(=O)N3CCCCC3C)c(=O)oc12 (stereo not drawn)	none
CC(NCc1cccc(OCc2ccccc2)c1)C(O)c1ccccc1 (stereo not drawn)	none
CCc1ccc(S(=O)(=O)/N=C2/C=C(Sc3ncn[nH]3)C(=O)c3ccccc32)cc1	LYPLA2 counter 40, Fam108B inh 54, PME-1 primary 37 | Fam108b inh conf 57 | LYPLA2 confirm 47
CCOC(=O)C1CCCN(C(=O)c2ccc(C(=O)c3ccccc3)cc2)C1 (stereo not drawn)	none (no result: RBBP9 inhibitor, Fam108B inh)
O=C(c1cccc(S(=O)(=O)N2CCc3ccccc32)c1)N1CCN(c2ccccn2)CC1	none
COc1cc(N=Nc2cccc(S(N)(=O)=O)c2)c2ccccc2c1N	Fam108B inh 34, PME-1 primary 30, LYPLA1 counter 14 | Fam108b inh conf inactive | LYPLA1 confirm inactive
CC1(C)CC(=O)C2=C(C1)c1c(ccc3ccccc13)NC2c1ccc(C(=O)O)cc1 (stereo not drawn)	none (no result: RBBP9 inhibitor)
Cc1cc2nc3ccc(N(C)C)cc3nc2cc1N	LYPLA2 counter 33, Fam108B inh 32, PME-1 primary 40, LYPLA1 counter 32 (no result: RBBP9 inhibitor) | Fam108b inh conf 19 | LYPLA1 confirm 19 | LYPLA2 confirm inactive
CCOc1ccc(N(CC(=O)Nc2ccccc2C(=O)N2CCCC2)S(C)(=O)=O)cc1	none (no result: RBBP9 inhibitor)
O=C(N/N=C/c1cc(Cl)c(O)c(Cl)c1)c1cc2c(ccc3ccccc32)o1	Fam108B inh 37, PME-1 primary 57, LYPLA1 counter 24 (no result: RBBP9 inhibitor) | Fam108b inh conf 52 | LYPLA1 confirm inactive
COc1cccc(=O)c2c(C)n(-c3ccc(C(=O)O)cc3)c(C)c12	Fam108B inh 18 | Fam108b inh conf inactive
CC(C)N=c1cc2n(-c3ccc(Cl)cc3)c3ccccc3nc-2cc1Nc1ccc(Cl)cc1	LYPLA2 counter 43, Fam108B inh 39, PME-1 primary 32, LYPLA1 counter 31 (no result: RBBP9 inhibitor) | Fam108b inh conf inactive | LYPLA1 confirm 15 | LYPLA2 confirm inactive
COc1ccc(C(=O)NCC(=O)OCc2ccc(F)cc2)cc1	none
CC(C)N(C(=O)Nc1ccc2nsnc2c1)C(C)C	LYPLA2 counter 73, Fam108B inh 55, PME-1 primary 32, LYPLA1 counter 71 | Fam108b inh conf 33 | Fam108b inh inactive | LYPLA1 confirm inactive | LYPLA2 confirm 31
CCOc1cc(/C=C2\C(=O)N(c3nc(-c4ccc(Br)cc4)cs3)N=C2c2ccccc2)ccc1O	Fam108B inh 42 | Fam108b inh conf 42 | Fam108b inh 90
O=C(O)c1cc(Cl)ccc1-c1ccc(/C=C/c2cc(C(F)(F)F)[nH]c(=O)n2)o1	LYPLA2 counter 31, LYPLA1 counter 18 | LYPLA1 confirm inactive
O=C(O)CCCNc1cc(N2CCN(C(=O)c3ccco3)CC2)c2noc3c2c1C(=O)c1ccccc1-3	Fam108B inh 35, LYPLA1 counter 18 (no result: RBBP9 inhibitor) | Fam108b inh conf 41 | Fam108b inh 75 | LYPLA1 confirm 18
CCOC(=O)c1c(C)[nH]c(C)c1C(=O)COC(=O)/C=C/c1ccc(Cl)cc1	none
O=C(O)CSc1cc(NS(=O)(=O)c2ccc(Cl)cc2)c2ccccc2c1O	LYPLA2 counter 28, Fam108B inh 28, PME-1 primary 28 (no result: RBBP9 inhibitor) | Fam108b inh conf 19 | LYPLA2 confirm inactive
Cc1cc(N/N=C/c2ccc(O)cc2O)nc(-c2ccccc2O)n1	Fam108B inh 34, PME-1 primary 65 | Fam108b inh conf inactive
COc1cc(/C=N\NC(=O)c2ccc(Cn3cc(Br)c([N+](=O)[O-])n3)o2)cc(OC)c1O	LYPLA1 counter 16 | LYPLA1 confirm inactive
C/C(=N\NC(=O)c1cccc(Cl)c1)C1C(=O)c2ccccc2C1=O	Fam108B inh 31, LYPLA1 counter 24 | Fam108b inh conf 34 | LYPLA1 confirm 28
Cc1sc2ncnc(N/N=C/c3ccc(O)cc3)c2c1C	none
O=C(CNc1cccc2ccccc12)N/N=C/c1cccc(Oc2ccccc2)c1	Fam108B inh 33, PME-1 primary 36 | Fam108b inh conf inactive
COc1ccccc1/C=C/CN1CCC(Oc2ccc(C(=O)N3CCCC3)cc2)CC1	none (no result: RBBP9 inhibitor)
CC1CCCC(NC(=O)C2CCN(C(=O)Nc3ccccc3)CC2)C1C (stereo not drawn)	none (no result: RBBP9 inhibitor)

High-throughput results as filed in PubChem BioAssay.
